Screening data (PubChem)
CAL PDZ FP-1 – CAL PDZ (human) peptide binding inhibition; Q9HD26; purified CAL PDZ, TMR-peptide fluorescence polarization, 1 h; inhibition, % at 24.9 µM; 300,000 tested, 0.92% active; AID 602252;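 active = mean inhibition of at least 30% with at least half of replicates also reaching 30%; inconclusive = no clear call, values can overlap the other calls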;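 also: 0% = DMSO neutral control and 100% = excess unlabeled competitor peptide PRC23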
CAL PDZ FP-2 – inhibitors of human CAL PDZ peptide binding; Q9HD26; purified CAL PDZ, TMR-peptide fluorescence polarization, 1 h; inhibition, % at 20 µM; 330,000 tested, 0.02% active; AID 504414;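 active = highest replicate inhibition of at least 40%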;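 also: plate controls were DMSO neutral control wells for no effect and unlabeled competitor peptide control wells for full effect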
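Material – purified CerCALP PDZ construct · Detection – FP readout, S and P plane fluorescence · Measure – percent inhibition from loss of millipolarization · Controls – unlabelled peptide for full inhibition, DMSO wells as neutral · Probe or stimulus – TMR-labelled reporter peptide T*-PRC34 bound in PDZ groove · Times – 1 h at RT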
S100A4 inh HTS – blocks human S100A4 binding to myosin IIA peptide. inhibition, % at 10.7 µM. S100A4/TAMRA-MyoIIA peptide fluorescence polarization. 360,000 tested, 0.14% active. P26447;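 active = mean inhibition of at least 70% across replicates, with every replicate also reaching that level; inconclusive = mean inhibition reaches 70% but some replicates fall short; inactive = mean inhibition below 70%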
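Test system – S100A4 monomer (human) · Compound – single-point compound testing · Schedule – 5 min incubation before reading · Probe or stimulus – TAMRA-labelled myosin IIA heavy-chain peptide probe, 5 nM · Benchmarks – neutral control DMSO, positive control TFP · Medium – Calcium-containing HEPES buffer, pH 7.2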
dFosB act – mouse delta FosB homodimer activation; activation, % at 25 µM; 340,000 tested, 0.99% active; AID 493131; purified delta FosB, TAMRA-CDK5 oligo fluorescence polarization; percent of positive-control signal above neutral wells;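 active = mean activation above about 17%, with every replicate also reaching it, limit read from the data, passing the limit was not always enough; inconclusive = only one of the two conditions met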
C2C12 statin – suppressors of simvastatin-induced myotoxicity in C2C12 myotubes. rescue of ATP level, % at 7.49 µM. 330,000 tested, 0.78% active. AID 602340. ATP luminescence, 48 h; scaled: DMSO 0, geranylgeraniol control 100;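 active = mean ATP rescue above about 67%, or every replicate alone reaching that limit, limit read from the data, passing the limit was not always enough; inconclusive = no clear call, values can overlap the other calls; inactive = mean under the limit and some replicate under it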;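 also: myotubes were challenged with 10 µM simvastatin during compound exposure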
CDK5 p35 inh – inhibitors of human CDK5/p35 kinase; AID 488839; Recombinant CDK5/p35, ADP-Glo luminescence, 60 min; Q00535+Q15078; 330,000 tested, 0.01% active; inhibition, % at 10 µM;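 active = highest replicate inhibition of at least 50% and at least 75% of replicates reaching 50%; inconclusive = only one of the two criteria met; inactive = both criteria failed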;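 also: plate controls were DMSO neutral control for no effect and GW8510 at 10 µM for full effect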
Target sequence (Q00535 whole entry, looked up): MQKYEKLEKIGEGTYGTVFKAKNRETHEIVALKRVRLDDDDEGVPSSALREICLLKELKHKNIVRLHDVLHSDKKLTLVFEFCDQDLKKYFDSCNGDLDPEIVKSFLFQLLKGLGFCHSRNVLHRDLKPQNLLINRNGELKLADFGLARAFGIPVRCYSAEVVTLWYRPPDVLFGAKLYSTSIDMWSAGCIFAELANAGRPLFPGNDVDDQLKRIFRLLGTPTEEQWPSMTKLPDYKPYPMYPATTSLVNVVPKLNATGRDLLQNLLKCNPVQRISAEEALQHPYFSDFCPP
Target sequence (Q15078 whole entry, looked up): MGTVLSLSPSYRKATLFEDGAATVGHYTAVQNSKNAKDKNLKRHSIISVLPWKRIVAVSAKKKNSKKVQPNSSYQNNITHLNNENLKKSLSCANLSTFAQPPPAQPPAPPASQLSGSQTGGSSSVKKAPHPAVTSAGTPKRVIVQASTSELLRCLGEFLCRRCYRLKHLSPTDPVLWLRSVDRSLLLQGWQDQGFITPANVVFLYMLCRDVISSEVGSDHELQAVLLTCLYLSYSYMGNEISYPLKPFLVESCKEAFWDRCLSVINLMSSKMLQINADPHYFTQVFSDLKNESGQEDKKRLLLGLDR
Numbers without * were called inactive; ? = inconclusive; nt = no result shown; ! = a repeat was not active. Most compounds without a hit are left out; they make up all but 2% or so of the library.

SMILES	CAL PDZ FP-1	CAL PDZ FP-2	S100A4 inh HTS	dFosB act	C2C12 statin	CDK5 p35 inh
COc1ccc(CNC(=O)Cn2ncn3cccc3c2=O)cc1	nt	nt	-1	nt	nt	nt
Cc1ccc(NC(=O)CSCC(=O)Nc2ccccc2N2CCCCC2)cc1	-4	-3	-3	-8	-4	-2
COc1ccc(OCC(=O)Nc2ccc3c(c2)C(=O)NC3=O)cc1	-6	0	17	0	-15	0
Nc1ccc(OCCCc2c(N)nc(N)nc2N)cc1	-5	1	7	21*	-6	1
O=C(C[C@H]1CC[C@@H]2[C@H](COC[C@@H](O)CN2C(=O)Nc2ccc(F)cc2)O1)NCCc1ccccc1	nt	nt	106*	nt	-27	nt
COc1ccccc1NC(=O)c1nnn(CC(=O)Nc2ccccc2)c1N	1	-2	nt	1	65	0
CC(C)(C)C(=O)N1CCN(c2ccnc3cc(Cl)ccc23)CC1	3	0	-2	-6	-11	1
O=C1c2ccccc2C(Nc2ccc(Cl)cc2)N1CCN1CCOCC1 (stereo not given)	-1	-1	-4	2	10	-1
O=C1CC(C(=O)Nc2ccc(Br)cc2)S/C(=N\N=C\c2ccco2)N1 (stereo not given)	-7	-1	-18	15	nt	1
O=C(NCc1ccccc1)C1CCC(CNS(=O)(=O)c2cccs2)CC1 (stereo not given)	7	-2	-1	-9	97*	-2
COC(=O)N1CCCCC1c1cc(C(=O)N2CCOCC2)no1 (stereo not given)	nt	nt	-2	nt	2	nt
Cc1cc(C)cc(OCC(=O)Nc2nonc2NC(=O)COc2cc(C)cc(C)c2)c1	nt	0	nt	3	5	-3
CC(=O)c1nccs1	32*	0	nt	0	5	0
Cc1noc(C)c1S(=O)(=O)Nc1ccc2c(c1)C(=O)N([C@@H](C)CO)C[C@@H](C)[C@H](CN(C)Cc1ccc3c(c1)OCO3)OCCCC[C@H](C)O2	nt	nt	0	nt	nt	nt
CC(C)Cn1c(=O)c(C(=O)Nc2ccccc2S(N)(=O)=O)c(O)c2ccccc21	-1	0	-3	1	0	-1
Cc1ccc(N2CCN(S(=O)(=O)c3ccc(-n4cnnn4)cc3)CC2)c(C)c1	79*	0	-1	-8	-4	2
C/C=C/c1ccc(C2[C@H]3CNC[C@@H]2N3S(=O)(=O)c2ccccc2C)cc1 (stereo not given in full)	nt	nt	101*!	nt	nt	nt
CC1(C)CC(NC(=O)CCC2CCCC2)CC(C)(C)N1	-6	nt	nt	-2	106*	0
CC1CCN(C(=O)COC(=O)C2CCN(S(=O)(=O)c3ccc(Cl)c(C(F)(F)F)c3)CC2)CC1	-6	0	-3	0	2	1
C[C@@H]1CN([C@H](C)CO)C(=O)c2cccc(NC(=O)c3ccc(-c4nccs4)cc3)c2O[C@@H]1CN(C)C(=O)Nc1ccc(F)cc1	nt	nt	-5	nt	87*	nt
Cc1c(Cl)cccc1Nc1nc(N)nc(CN2CCCCCC2)n1	-2	-2	nt	1	90*	0
O=C1NCC(O)=C1C=NCCCO	-3	-3	nt	-1	nt	-1
CC(CC(=O)O)CC(=O)Nc1nncs1 (stereo not given)	53*	1	-7	-1	11	0
CCN(CC)CCCNc1ccc2ncn3c4ccc(O)cc4c(=O)c1c23	-6	3	7	38*	nt	21
CN(/N=C/c1ccncc1)C1=NCCN1	-1	-2	-3	0	1	-2
Cc1ccc(S(=O)(=O)N2CCN(C(=O)CN3C(=O)NC(C)(c4ccc5ccccc5c4)C3=O)CC2)cc1 (stereo not given)	73*	-2	-5	-4	9	1
